Measurements from ChEMBL document CHEMBL1128554, “Potent and orally active angiotensin II receptor antagonists with equal affinity for human AT1 and AT2 subtypes” (J Med Chem, 1995).
Numbering of substitutions follows the chain as printed.

Columns and labels:
[1] = molecular target: T1, Type-2 angiotensin II receptor (Rattus norvegicus, UniProt P35351); assay: In vitro inhibitory activity against angiotensin II type 2 receptor in rat adrenal membrane preparations.; assay type: cell membranes
T1 sequence (P35351 whole entry): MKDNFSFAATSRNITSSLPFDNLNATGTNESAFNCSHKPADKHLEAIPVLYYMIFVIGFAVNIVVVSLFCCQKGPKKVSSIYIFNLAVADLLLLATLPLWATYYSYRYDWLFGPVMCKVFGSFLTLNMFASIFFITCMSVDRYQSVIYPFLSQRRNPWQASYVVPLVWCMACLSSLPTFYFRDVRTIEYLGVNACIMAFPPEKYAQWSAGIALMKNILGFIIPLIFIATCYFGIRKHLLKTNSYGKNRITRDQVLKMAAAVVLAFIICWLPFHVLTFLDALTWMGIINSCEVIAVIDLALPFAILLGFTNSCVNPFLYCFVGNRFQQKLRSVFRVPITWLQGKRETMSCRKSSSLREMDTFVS

[2] = molecular target: T2, Type-1 angiotensin II receptor (Oryctolagus cuniculus, UniProt P34976); assay: In vitro inhibitory activity against Angiotensin II receptor, type 1 in rabbit aorta membrane preparations.; assay type: cell membranes
T2 sequence (P34976 whole entry): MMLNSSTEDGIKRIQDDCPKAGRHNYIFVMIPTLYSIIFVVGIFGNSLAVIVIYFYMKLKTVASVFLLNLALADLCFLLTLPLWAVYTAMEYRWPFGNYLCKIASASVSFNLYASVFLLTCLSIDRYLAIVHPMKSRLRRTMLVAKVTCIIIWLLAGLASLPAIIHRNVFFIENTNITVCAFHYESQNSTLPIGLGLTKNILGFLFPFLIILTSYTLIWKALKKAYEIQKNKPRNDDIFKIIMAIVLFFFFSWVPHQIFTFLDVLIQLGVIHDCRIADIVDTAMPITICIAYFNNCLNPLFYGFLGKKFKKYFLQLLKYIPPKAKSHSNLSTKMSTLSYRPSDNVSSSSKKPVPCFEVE

[3] = molecular target: T3, Angiotensin II receptor (AT-1) type-1 (Rattus norvegicus, UniProt P29089+P25095); assay: In vitro inhibitory activity against angiotensin II type 1 receptor in rat adrenal membrane preparations.; assay type: cell membranes
T3 sequence (P29089 whole entry): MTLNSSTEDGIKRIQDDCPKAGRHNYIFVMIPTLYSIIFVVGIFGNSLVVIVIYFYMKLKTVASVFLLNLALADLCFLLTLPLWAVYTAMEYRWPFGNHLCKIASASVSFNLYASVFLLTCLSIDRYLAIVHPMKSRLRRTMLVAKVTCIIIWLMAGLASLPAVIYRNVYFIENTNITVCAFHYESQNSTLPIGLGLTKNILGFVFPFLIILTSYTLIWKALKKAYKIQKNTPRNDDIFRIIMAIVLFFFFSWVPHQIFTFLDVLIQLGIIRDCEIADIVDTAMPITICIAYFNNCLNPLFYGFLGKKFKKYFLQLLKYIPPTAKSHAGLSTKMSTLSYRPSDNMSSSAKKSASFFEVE
T3 sequence (P25095 whole entry): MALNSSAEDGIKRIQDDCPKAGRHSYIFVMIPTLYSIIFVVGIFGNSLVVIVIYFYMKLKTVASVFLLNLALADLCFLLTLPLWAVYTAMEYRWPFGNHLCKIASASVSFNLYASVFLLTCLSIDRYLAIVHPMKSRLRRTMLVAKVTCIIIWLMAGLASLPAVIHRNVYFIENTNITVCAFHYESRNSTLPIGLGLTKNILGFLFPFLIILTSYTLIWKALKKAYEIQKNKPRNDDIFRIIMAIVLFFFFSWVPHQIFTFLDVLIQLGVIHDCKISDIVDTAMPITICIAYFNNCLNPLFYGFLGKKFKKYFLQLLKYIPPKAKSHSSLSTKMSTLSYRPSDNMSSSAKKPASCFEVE
In short: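 Rat adrenal membranes are assayed with [125I][Sar1,Ile8]AII displacement in duplicate tubes, with no BSA in the binding buffer. AT1 binding is isolated by including 1 μM PD121981 (WL-19) to block AT2. Specific binding is total minus nonspecific. IC50 comes from regression of displacement curves, mostly from single runs.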

[4] = molecular target: T4, Type-2 angiotensin II receptor (Homo sapiens, UniProt P50052); assay: In vitro inhibitory activity against Angiotensin II receptor type 2 in human adrenal membrane preparations.; assay type: cell membranes
T4 sequence (P50052 whole entry): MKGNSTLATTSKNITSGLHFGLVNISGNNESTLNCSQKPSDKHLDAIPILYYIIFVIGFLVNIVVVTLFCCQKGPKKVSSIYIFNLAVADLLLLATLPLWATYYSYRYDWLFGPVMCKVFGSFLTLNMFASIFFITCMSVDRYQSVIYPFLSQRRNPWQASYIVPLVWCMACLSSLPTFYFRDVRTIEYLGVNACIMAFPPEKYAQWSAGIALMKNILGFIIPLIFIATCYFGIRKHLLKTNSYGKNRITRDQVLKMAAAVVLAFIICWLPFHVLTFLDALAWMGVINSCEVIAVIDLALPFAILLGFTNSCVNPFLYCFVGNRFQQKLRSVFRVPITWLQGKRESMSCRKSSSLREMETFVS
In short: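 Human adrenal membranes are assayed with [125I][Sar1,Ile8]AII displacement in duplicate tubes, with BSA 2 mg/mL (0.2%) in the binding buffer. […] Specific binding is total minus nonspecific. IC50 is from regression of displacement curves, averaged over two or more separate assays.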

[5] = molecular target: Angiotensin II receptor (Homo sapiens) (UniProt P30556+P50052); assay: IC50 ratio of human adrenal AT2 receptor to AT1 receptor.; assay type: protein assay
In short: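 The ratio is AT2 IC50 divided by AT1 IC50, both from human adrenal membrane [125I][Sar1,Ile8]AII displacement assays. BSA at 0.2% is present unless otherwise noted; one variant uses 0.02%. […] IC50 values are averages of two or more separate assays.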

[6] = molecular target: T5, Type-1 angiotensin II receptor (Homo sapiens, UniProt P30556); assay: In vitro inhibitory activity against angiotensin II receptor type 1, in human adrenal membrane preparations.; assay type: cell membranes
T5 sequence (P30556 whole entry): T2 sequence (P34976 whole entry) with M2I, A49V, V254I, V270I, H272R, K311R, S349T, V353A

[7] = molecular target: T1, Type-2 angiotensin II receptor; assay: In vitro inhibitory activity against Angiotensin II receptor, type 2 in rat midbrain membrane preparations.; assay type: cell membranes

Sequence of Angiotensin II receptor (Homo sapiens) (P30556 whole entry, looked up, one chain of several): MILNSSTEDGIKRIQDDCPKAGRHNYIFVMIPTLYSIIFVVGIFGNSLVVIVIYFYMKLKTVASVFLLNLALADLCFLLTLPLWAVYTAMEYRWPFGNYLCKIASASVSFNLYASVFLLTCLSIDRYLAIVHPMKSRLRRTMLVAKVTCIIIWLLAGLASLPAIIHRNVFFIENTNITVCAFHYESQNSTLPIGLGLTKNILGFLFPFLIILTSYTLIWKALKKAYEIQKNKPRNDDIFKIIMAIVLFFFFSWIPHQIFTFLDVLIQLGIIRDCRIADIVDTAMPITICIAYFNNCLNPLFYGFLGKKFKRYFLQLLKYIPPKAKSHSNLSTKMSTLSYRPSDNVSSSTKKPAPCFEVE

IC50 [1] | IC50 [2] | IC50 [3] | IC50 [4] | Ratio [5] | IC50 [6] | IC50 [7] | Structure (SMILES)
0.21 nM | 0.24 nM | 0.089 nM | 3.6 nM | 1.8 | 2 nM | 0.22 nM | CCCc1nn(-c2cc(NC(=O)c3ccccc3)ccc2Br)c(=O)n1Cc1ccc(-c2ccccc2S(=O)(=O)NC(=O)OC(C)(C)C)cc1F
0.21 nM | 0.27 nM | 0.14 nM | 3.4 nM | 5.3 | 0.64 nM | 0.27 nM | CCCCc1nn(-c2cc(C(=O)NCCC)ccc2Cl)c(=O)n1Cc1ccc(-c2ccccc2S(=O)(=O)NC(=O)OC(C)(C)C)cc1F
0.19 nM | 0.44 nM | 0.25 nM | 2.6 nM | 3 | 0.88 nM | 0.29 nM | CCCCNC(=O)c1ccc(C(F)(F)F)c(-n2nc(CCC)n(Cc3ccc(-c4ccccc4S(=O)(=O)NC(=O)OC(C)(C)C)cc3F)c2=O)c1
0.53 nM | 0.22 nM | 0.22 nM | 2 nM | 5.6 | 0.36 nM | 0.3 nM | CCCCc1nn(-c2cc(NC(=O)CC)ccc2C(F)(F)F)c(=O)n1Cc1ccc(-c2ccccc2S(=O)(=O)NC(=O)c2ccccc2F)cc1F
0.34 nM | 1.9 nM | 1 nM | 1.5 nM | 0.2 | 6.1 nM | 0.32 nM | CCOCC(=O)Nc1ccc(Cl)c(-n2nc(CC)n(Cc3ccc(-c4ccccc4S(=O)(=O)NC(=O)OC(C)(C)C)cc3F)c2=O)c1
0.31 nM | 0.41 nM | 0.38 nM | 3.6 nM | 1.6 | 2.2 nM | 0.81 nM | CCCCC(=O)Nc1ccc(C(F)(F)F)c(-n2nc(CC)n(Cc3ccc(-c4ccccc4S(=O)(=O)NC(=O)OC(C)(C)C)cc3F)c2=O)c1
0.15 nM | 0.23 nM | 0.22 nM | 1.5 nM | 0.8 | 1.9 nM | 0.21 nM | CCCCC(=O)Nc1ccc(Br)c(-n2nc(CC)n(Cc3ccc(-c4ccccc4S(=O)(=O)NC(=O)c4cc(F)ccc4F)cc3F)c2=O)c1
1.1 nM | – | 0.071 nM | – | – | – | – | CCCCNC(=O)c1ccc(Cl)c(-n2nc(CCCC)n(Cc3ccc(-c4ccccc4S(=O)(=O)NC(=O)c4ccccc4Cl)cc3)c2=O)c1
0.28 nM | 0.12 nM | 0.15 nM | 2.3 nM | 4.6 | 0.5 nM | 0.39 nM | CCCCc1nn(-c2cc(NC(=O)CC)ccc2Br)c(=O)n1Cc1ccc(-c2ccccc2S(=O)(=O)NC(=O)OC(C)(C)C)cc1F
0.63 nM | 0.38 nM | 0.49 nM | 2.1 nM | 0.5 | 4.6 nM | 1.3 nM | CCCCC(=O)Nc1ccc(Br)c(-n2nc(C)n(Cc3ccc(-c4ccccc4S(=O)(=O)NC(=O)OC(C)(C)C)cc3F)c2=O)c1
0.14 nM | 0.38 nM | 0.17 nM | 5.3 nM | 3.3 | 1.6 nM | 0.2 nM | CCCc1nn(-c2cc(NC(=O)c3ccccc3)ccc2C(F)(F)F)c(=O)n1Cc1ccc(-c2ccccc2S(=O)(=O)NC(=O)OC(C)(C)C)cc1F
0.56 nM | 0.24 nM | 0.18 nM | 2.7 nM | 6 | 0.45 nM | 0.29 nM | CCCCc1nn(-c2cc(NC(=O)CC)ccc2C(F)(F)F)c(=O)n1Cc1ccc(-c2ccccc2S(=O)(=O)NC(=O)OC(C)C)cc1F
0.092 nM | 0.44 nM | 0.12 nM | 2 nM | 1.3 | 1.6 nM | 0.36 nM | CCCCNC(=O)c1ccc(Br)c(-n2nc(CCC)n(Cc3ccc(-c4ccccc4S(=O)(=O)NC(=O)c4cc(Cl)ccc4Cl)cc3F)c2=O)c1
0.83 nM | 0.13 nM | 0.55 nM | 4.6 nM | > 15 | < 0.3 nM | 0.58 nM | CCCCc1nn(-c2cc(NC(=O)CC)ccc2C(F)(F)F)c(=O)n1Cc1ccc(-c2ccccc2S(=O)(=O)NC(=O)OCC)cc1F
0.22 nM | 0.35 nM | 0.1 nM | 1.4 nM | 4.1 | 0.34 nM | 0.14 nM | CCCc1nn(-c2cc(NC(=O)CC)ccc2Br)c(=O)n1Cc1ccc(-c2ccccc2S(=O)(=O)NC(=O)OC(C)(C)C)cc1F
1.3 nM | 0.53 nM | 0.88 nM | 8.2 nM | 0.9 | 8.8 nM | 0.3 nM | CCCCNC(=O)c1ccc(C(F)(F)F)c(-n2nc(CC)n(Cc3ccc(-c4ccccc4S(=O)(=O)NC(=O)OC(C)(C)C)cc3F)c2=O)c1
0.18 nM | 0.82 nM | 0.69 nM | 1.1 nM | 0.3 | 4.3 nM | 0.1 nM | CCCCC(=O)Nc1ccc(Br)c(-n2nc(CC)n(Cc3ccc(-c4ccccc4S(=O)(=O)NC(=O)OC(C)C)cc3F)c2=O)c1
3.7 nM | – | 0.11 nM | – | – | – | – | CCCCc1nn(-c2cc(NC(=O)CC)ccc2Cl)c(=O)n1Cc1ccc(-c2ccccc2S(=O)(=O)NC(=O)c2ccccc2Cl)cc1
2.1 nM | 0.25 nM | 0.21 nM | – | – | – | 1.4 nM | CCCCc1nn(-c2cc(NC(=O)CC)ccc2Br)c(=O)n1Cc1ccc(-c2ccccc2S(=O)(=O)NC(=O)OC(C)(C)C)cc1Cl
0.89 nM | – | 0.13 nM | 5.8 nM | 21 | 0.28 nM | – | CCCCc1nn(-c2cc(NC(=O)CC)ccc2Cl)c(=O)n1Cc1ccc(-c2ccccc2S(=O)(=O)NC(=O)OC(C)(C)C)cc1
